The text below walks through data of ChEMBL document CHEMBL5678813, “Optimization of a novel series of N-phenylindoline-5-sulfonamide-based acyl CoA:monoacylglycerol acyltransferase-2 inhibitors: Mitigation of CYP3A4 time-dependent inhibition and phototoxic liabilities” (Bioorg Med Chem, 2015).

Bounds are passed on as bounds.

The clearance is a measure of how efficiently the substance is removed, as volume per time. High values mean a high capacity for elimination, low ones a low capacity for elimination. What is called IC50 is the midpoint of a concentration-inhibition curve. As a reminder, the inhibition is the relative decrease from the control value, in per cent. Read a low inhibition as little suppression.

Data set [1] can be described thus: Total clearance in mouse at 0.1 mg/kg, iv administered as cassette dose by LC/MS/MS analysis. In kind it is ADME, organism-based. To be noted: in vivo. In short, it runs like this:
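Non-fasted mice dosed by cassette, iv 0.1 mg/kg or po 1 mg/kg suspended in 0.5% methylcellulose aqueous solution; plasma obtained from blood by centrifugation, deproteinized with acetonitrile, and compound concentrations measured by LC/MS/MS.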

In data set [2] the target is T1, Sterol O-acyltransferase 1 (Homo sapiens, UniProt P35610).
T1 sequence (P35610 whole entry): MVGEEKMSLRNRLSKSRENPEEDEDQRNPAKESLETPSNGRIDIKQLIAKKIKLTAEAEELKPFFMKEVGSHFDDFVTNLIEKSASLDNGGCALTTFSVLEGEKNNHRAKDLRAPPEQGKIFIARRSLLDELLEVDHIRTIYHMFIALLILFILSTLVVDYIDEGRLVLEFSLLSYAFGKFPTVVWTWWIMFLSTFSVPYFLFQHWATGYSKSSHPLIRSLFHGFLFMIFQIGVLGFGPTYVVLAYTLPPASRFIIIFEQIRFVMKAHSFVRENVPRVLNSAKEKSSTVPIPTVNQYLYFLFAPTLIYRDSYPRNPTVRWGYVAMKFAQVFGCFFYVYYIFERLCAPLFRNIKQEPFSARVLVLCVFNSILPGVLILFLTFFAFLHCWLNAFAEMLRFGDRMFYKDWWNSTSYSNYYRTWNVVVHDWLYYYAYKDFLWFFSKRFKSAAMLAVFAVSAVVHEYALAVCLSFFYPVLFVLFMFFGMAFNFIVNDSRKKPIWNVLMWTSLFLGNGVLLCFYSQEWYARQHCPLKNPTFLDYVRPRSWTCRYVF
Put plainly: Inhibition of N-terminal FLAG-tagged full-length human ACAT1 expressed in recombinant baculovirus infected Sf21 cells using [1-14C]-oleoyl-CoA and cholesterol as substrate incubated for 40 mins by TLC analysis. The method in brief:
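Sf-21 insect cell membranes from baculovirus infection, prepared in pH 7.4 phosphate/sucrose/KCl buffer. Enzyme at 30 µg/mL reacted with 5 µM [1-14C]-oleoyl-CoA and 100 µM cholesterol for 40 min at 32 °C. Lipids extracted by modified Bligh & Dyer, separated on silica TLC (hexane/ethyl ether/acetic acid), and radioactivity imaged.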

Data set [3] deals with T2, Diacylglycerol O-acyltransferase 1 (Homo sapiens, UniProt O75907).
T2 sequence (O75907 whole entry): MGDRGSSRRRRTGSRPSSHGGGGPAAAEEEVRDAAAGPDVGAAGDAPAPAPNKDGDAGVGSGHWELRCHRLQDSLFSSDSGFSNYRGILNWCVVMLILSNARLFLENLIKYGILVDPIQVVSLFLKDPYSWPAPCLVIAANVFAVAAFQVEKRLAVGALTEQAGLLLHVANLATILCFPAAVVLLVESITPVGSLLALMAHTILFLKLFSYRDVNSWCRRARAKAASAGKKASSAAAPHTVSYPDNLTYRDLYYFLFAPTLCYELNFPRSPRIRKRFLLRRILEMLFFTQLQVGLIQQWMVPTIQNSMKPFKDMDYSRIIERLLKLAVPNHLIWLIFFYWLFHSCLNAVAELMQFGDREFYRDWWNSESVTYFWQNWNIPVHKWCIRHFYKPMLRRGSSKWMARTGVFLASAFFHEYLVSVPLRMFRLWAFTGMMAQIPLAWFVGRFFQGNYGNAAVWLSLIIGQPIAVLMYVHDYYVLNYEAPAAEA
Put plainly: Inhibition of N-terminal FLAG-tagged full-length human DGAT1 expressed in recombinant baculovirus infected Sf21 cells using [1-14C]-oleoyl-CoA and 1,2-dioleoyl-glycerol as substrate incubated for 40 mins by TLC analysis. The method in brief: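 Membranes from baculovirus-infected Sf-21 cells, each enzyme at 30 µg/mL, incubated with 5 µM [1-14C]-oleoyl-CoA and 40 µM 1,2-dioleoyl-glycerol for 40 min at 32 °C. Lipids extracted by modified Bligh & Dyer, resolved on silica TLC, and radioactivity incorporated into lipids quantified.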

For the next data set, the target named is T3, CYP1A2 (Homo sapiens, UniProt P05177).
T3 sequence (P05177 whole entry): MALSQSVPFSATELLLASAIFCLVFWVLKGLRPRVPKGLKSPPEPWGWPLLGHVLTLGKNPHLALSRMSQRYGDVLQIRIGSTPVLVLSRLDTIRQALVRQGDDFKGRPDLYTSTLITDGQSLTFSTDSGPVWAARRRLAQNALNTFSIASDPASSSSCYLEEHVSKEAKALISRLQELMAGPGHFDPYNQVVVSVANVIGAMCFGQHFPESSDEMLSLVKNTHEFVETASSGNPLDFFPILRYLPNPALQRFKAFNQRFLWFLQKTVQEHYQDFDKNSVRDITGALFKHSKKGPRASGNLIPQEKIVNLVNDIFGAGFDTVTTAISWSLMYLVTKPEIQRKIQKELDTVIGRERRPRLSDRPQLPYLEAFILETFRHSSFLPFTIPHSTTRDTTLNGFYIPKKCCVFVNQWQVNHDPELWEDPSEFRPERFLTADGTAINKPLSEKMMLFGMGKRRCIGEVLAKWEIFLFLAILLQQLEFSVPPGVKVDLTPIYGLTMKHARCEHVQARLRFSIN
Put plainly: Reversible inhibition of CYP1A2 in human liver microsomes using tacrine as substrate at 10 uM incubated for 10 mins by LC/MS/MS analysis relative to control. The data set is classed as ADME, Microsome. The conditions noted are these: probe tacrine. In short, it runs like this: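 Human liver microsomes at 0.1 mg/mL incubated 10 min at 37 °C with isoform-specific substrate and 10 µM test compound. Pairs: 1A2 tacrine/1-hydroxytacrine; 2C8 paclitaxel/6α-hydroxypaclitaxel; 2C9 tolbutamide/4-hydroxytolbutamide; 2D6 dextromethorphan/dextrorphan; 3A4 midazolam/1'-hydroxymidazolam. Stopped with acetonitrile/water; metabolite measured by LC/MS/MS.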
(In general: Microsomes from liver hold many membrane-bound enzymes, among them those of drug oxidation.)

In data set [1], `Cn1nc(C(F)(F)F)cc1-c1cnc(N2CCc3cc(S(=O)(=O)Nc4c(F)cc(Cl)cc4F)cc(N4CCCC4=O)c32)nc1` [TP-020] gave a clearance of 3.42 mL/min/kg. Besides, the IC50 in data set [2] and in data set [3] was greater than 10 µM throughout. Also, the inhibition at 10 min, 10 µM against CYP1A2 was less than 10%.
